Assay results from ChEMBL document CHEMBL1154616, “Synthesis and antitumor activity studies of some new fused 1,2,4-triazole derivatives carrying 2,4-dichloro-5-fluorophenyl moiety” (Eur J Med Chem, 2009).

How the values were obtained:
BT-549 = test: Anticancer activity against human BT549 cells after 48 hrs by sulforhodamine B assay; assay type: functional; details: BT-549, 48 h
Summary of the method: (§1)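 Full 60-cell-line panel, compounds tested over a five-log dose range. Cells are preincubated on microtiter plates, the agent is added, and cultures run 48 h. The end point is sulphorhodamine B protein staining. GI50 is taken as the concentration giving 50% growth inhibition relative to untreated control cells.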

Malme-3M = test: Anticancer activity against human MALME-3M cells after 48 hrs by sulforhodamine B assay; assay type: functional; summary of the method: as §1
MOLT-4 = test: Anticancer activity against human MOLT4 cells after 48 hrs by sulforhodamine B assay; assay type: functional; details: MOLT-4, 48 h; summary of the method: as §1
IGROV-1 = test: Anticancer activity against human IGROV1 cells after 48 hrs by sulforhodamine B assay; assay type: functional; details: IGROV-1, 48 h; summary of the method: as §1
TK-10 = test: Anticancer activity against human TK10 cells after 48 hrs by sulforhodamine B assay; assay type: functional; details: TK-10, 48 h
Summary of the method: (§2)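 Cells from the 60-line full panel are preincubated on microtiter plates, then treated across a five-log dose range for 48 h. Growth is read with the protein-binding dye sulforhodamine B. GI50 is the concentration giving 50% growth inhibition relative to untreated control cells.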

[1] = Acute toxicity in orally dosed Swiss albino mouse after 24 hrs; assay type: organism-based; details: in vivo, po
Summary of the method: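 Male Swiss albino mice (Mus musculus); median lethal dose (LD50) determined after oral dosing, read at 24 h.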

MCF7 [2] = test: Anticancer activity against human MCF7 cells after 48 hrs by sulforhodamine B assay; assay type: functional; details: MCF7, 48 h; summary of the method: as §1
T47D = test: Anticancer activity against human T47D cells after 48 hrs by sulforhodamine B assay; assay type: functional; summary of the method: as §2
SK-MEL-28 = test: Anticancer activity against human SK-MEL-28 cells after 48 hrs by sulforhodamine B assay; assay type: functional; details: SK-MEL-28, 48 h; summary of the method: as §1
RXF 393 = test: Anticancer activity against human RXF393 cells after 48 hrs by sulforhodamine B assay; assay type: functional; details: RXF 393, 48 h; summary of the method: as §1
NCI-H226 = test: Anticancer activity against human NCI-H226 cells after 48 hrs by sulforhodamine B assay; assay type: functional; details: NCI-H226, 48 h; summary of the method: as §1
HCT-15 = test: Anticancer activity against human HCT15 cells after 48 hrs by sulforhodamine B assay; assay type: functional; details: HCT-15, 48 h; summary of the method: as §1
UO-31 = test: Anticancer activity against human UO31 cells after 48 hrs by sulforhodamine B assay; assay type: functional; details: UO-31, 48 h; summary of the method: as §2
NCI-H460 [3] = test: Anticancer activity against human NCI-H460 cells assessed as cell growth at 100 uM after 48 hrs by sulforhodamine B assay relative to control; assay type: functional; details: NCI-H460, 48 h, read-out: Activity
Summary of the method: (§3)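 Three-cell-line prescreen (NCI-H460 lung, MCF7 breast, SF 268 CNS), each preincubated on microtiter plates. The agent is added at a single concentration and cultures are incubated 48 h. Growth is read by sulphorhodamine B protein staining and reported as percent growth of treated versus untreated control cells; negative values indicate cell kill.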

UACC-62 = test: Anticancer activity against human UACC62 cells after 48 hrs by sulforhodamine B assay; assay type: functional; details: UACC-62, 48 h; summary of the method: as §2
KM12 = test: Anticancer activity against human KM12 cells after 48 hrs by sulforhodamine B assay; assay type: functional; details: KM12, 48 h; summary of the method: as §1
786-0 = test: Anticancer activity against human 786-0 cells after 48 hrs by sulforhodamine B assay; assay type: functional; details: 786-0, 48 h; summary of the method: as §1
HOP-62 = test: Anticancer activity against human HOP62 cells after 48 hrs by sulforhodamine B assay; assay type: functional; details: HOP-62, 48 h; summary of the method: as §1
NCI-H322M = test: Anticancer activity against human NCI-H322M cells after 48 hrs by sulforhodamine B assay; assay type: functional; summary of the method: as §1
SK-OV-3 = test: Anticancer activity against human SKOV3 cells after 48 hrs by sulforhodamine B assay; assay type: functional; details: SK-OV-3, 48 h; summary of the method: as §1
SF-295 = test: Anticancer activity against human SF295 cells after 48 hrs by sulforhodamine B assay; assay type: functional; details: SF-295, 48 h; summary of the method: as §1
NCI/ADR-RES = test: Anticancer activity against human NCI/ADR-RES cells after 48 hrs by sulforhodamine B assay; assay type: functional; summary of the method: as §1
HCC 2998 = test: Anticancer activity against human HCC2998 cells after 48 hrs by sulforhodamine B assay; assay type: functional; details: HCC 2998, 48 h; summary of the method: as §1
DU-145 = test: Anticancer activity against human DU145 cells after 48 hrs by sulforhodamine B assay; assay type: functional; details: DU-145, 48 h; summary of the method: as §1
OVCAR-8 = test: Anticancer activity against human OVCAR8 cells after 48 hrs by sulforhodamine B assay; assay type: functional; details: OVCAR-8, 48 h; summary of the method: as §1
NCI-H522 = test: Anticancer activity against human NCI-H522 cells after 48 hrs by sulforhodamine B assay; assay type: functional; details: NCI-H522, 48 h; summary of the method: as §1
A549 = test: Anticancer activity against human A549 cells after 48 hrs by sulforhodamine B assay; assay type: functional; details: A549, 48 h; summary of the method: as §1
COLO 205 = test: Anticancer activity against human COLO205 cells after 48 hrs by sulforhodamine B assay; assay type: functional; details: COLO 205, 48 h; summary of the method: as §1
SF-268 [4] = test: Anticancer activity against human SF268 cells after 48 hrs by sulforhodamine B assay; assay type: functional; details: SF-268, 48 h; summary of the method: as §1
SNB-75 = test: Anticancer activity against human SNB75 cells after 48 hrs by sulforhodamine B assay; assay type: functional; details: SNB-75, 48 h; summary of the method: as §2
LOX IMVI = test: Anticancer activity against human LOXIMVI cells after 48 hrs by sulforhodamine B assay; assay type: functional; summary of the method: as §1
ACHN = test: Anticancer activity against human ACHN cells after 48 hrs by sulforhodamine B assay; assay type: functional; summary of the method: as §1
EKVX = test: Anticancer activity against human EKVX cells after 48 hrs by sulforhodamine B assay; assay type: functional; summary of the method: as §1
PC-3 = test: Anticancer activity against human PC3 cells after 48 hrs by sulforhodamine B assay; assay type: functional; details: PC-3, 48 h; summary of the method: as §1
MDA-MB-231 = test: Anticancer activity against human MDA-MB-231 cells after 48 hrs by sulforhodamine B assay; assay type: functional; details: MDA-MB-231, 48 h; summary of the method: as §1
UACC-257 = test: Anticancer activity against human UACC257 cells after 48 hrs by sulforhodamine B assay; assay type: functional; details: UACC-257, 48 h; summary of the method: as §2
NCI-H23 = test: Anticancer activity against human NCI-H23 cells after 48 hrs by sulforhodamine B assay; assay type: functional; details: NCI-H23, 48 h; summary of the method: as §1
HOP-92 = test: Anticancer activity against human HOP92 cells after 48 hrs by sulforhodamine B assay; assay type: functional; details: HOP-92, 48 h; summary of the method: as §1
U-251 = test: Anticancer activity against human U251 cells after 48 hrs by sulforhodamine B assay; assay type: functional; details: U-251, 48 h; summary of the method: as §2
NCI-H460 [5] = test: Anticancer activity against human NCI-H460 cells after 48 hrs by sulforhodamine B assay; assay type: functional; details: NCI-H460, 48 h; summary of the method: as §1
K562 = test: Anticancer activity against human K562 cells after 48 hrs by sulforhodamine B assay; assay type: functional; details: K562, 48 h; summary of the method: as §1
A498 = test: Anticancer activity against human A498 cells after 48 hrs by sulforhodamine B assay; assay type: functional; details: A498, 48 h; summary of the method: as §1
SN12C = test: Anticancer activity against human SN12C cells after 48 hrs by sulforhodamine B assay; assay type: functional; summary of the method: as §1
MDA-MB-435 = test: Anticancer activity against human MDA-MB-435 cells after 48 hrs by sulforhodamine B assay; assay type: functional; details: MDA-MB-435, 48 h; summary of the method: as §1
MCF7 [6] = test: Anticancer activity against human MCF7 cells assessed as cell growth at 100 uM after 48 hrs by sulforhodamine B assay relative to control; assay type: functional; details: MCF7, 48 h, read-out: Activity; summary of the method: as §3
M14 = test: Anticancer activity against human M14 cells after 48 hrs by sulforhodamine B assay; assay type: functional; details: M14, 48 h; summary of the method: as §1
SW-620 = test: Anticancer activity against human SW620 cells after 48 hrs by sulforhodamine B assay; assay type: functional; details: SW-620, 48 h; summary of the method: as §2
HCT-116 = test: Anticancer activity against human HCT116 cells after 48 hrs by sulforhodamine B assay; assay type: functional; details: HCT-116, 48 h; summary of the method: as §1
SF-268 [7] = test: Anticancer activity against human SF268 cells assessed as cell growth at 100 uM after 48 hrs by sulforhodamine B assay relative to control; assay type: functional; details: SF-268, 48 h, read-out: Activity; summary of the method: as §3
OVCAR-5 = test: Anticancer activity against human OVCAR5 cells after 48 hrs by sulforhodamine B assay; assay type: functional; details: OVCAR-5, 48 h; summary of the method: as §1
SNB-19 = test: Anticancer activity against human SNB19 cells after 48 hrs by sulforhodamine B assay; assay type: functional; details: SNB-19, 48 h; summary of the method: as §1
CAKI-1 = test: Anticancer activity against human Caki1 cells after 48 hrs by sulforhodamine B assay; assay type: functional; details: CAKI-1, 48 h; summary of the method: as §1
OVCAR-3 = test: Anticancer activity against human OVCAR-3 cells after 48 hrs by sulforhodamine B assay; assay type: functional; details: OVCAR-3, 48 h; summary of the method: as §1
HT-29 = test: Anticancer activity against human HT-29 cells after 48 hrs by sulforhodamine B assay; assay type: functional; details: HT-29, 48 h; summary of the method: as §1
OVCAR-4 = test: Anticancer activity against human OVCAR4 cells after 48 hrs by sulforhodamine B assay; assay type: functional; details: OVCAR-4, 48 h; summary of the method: as §1

Fc1cc(-c2nnc3n2N=C(c2ccc(Cl)cc2)CS3)c(Cl)cc1Cl
GI50 (BT-549): 3.27 µM
GI50 (Malme-3M): 2.37 µM
GI50 (MOLT-4): 1.06 µM
GI50 (IGROV-1): 3.39 µM
GI50 (TK-10): 3.11 µM
LD50 at 24 h [1]: 227 mg/kg
GI50 (MCF7 [2]): 6.24 µM
GI50 (T47D): 3.9 µM
GI50 (SK-MEL-28): 6.41 µM
GI50 (RXF 393): 11.4 µM
GI50 (NCI-H226): 18.1 µM
GI50 (HCT-15): 1.86 µM
GI50 (UO-31): 1.89 µM
growth at 100 µM (NCI-H460 [3]): 3%
GI50 (UACC-62): 3.63 µM
GI50 (KM12): 8.08 µM
GI50 (786-0): 2.08 µM
GI50 (HOP-62): 20.1 µM
GI50 (NCI-H322M): 16.2 µM
GI50 (SK-OV-3): 25.4 µM
GI50 (SF-295): 15.7 µM
GI50 (NCI/ADR-RES): 3.12 µM
GI50 (HCC 2998): 13.6 µM
GI50 (DU-145): 3.41 µM
GI50 (OVCAR-8): 14.8 µM
GI50 (NCI-H522): 1.8 µM
GI50 (A549): 18.3 µM
GI50 (COLO 205): 7.09 µM
GI50 (SF-268 [4]): 13.2 µM
GI50 (SNB-75): 3.37 µM
GI50 (LOX IMVI): 1.69 µM
GI50 (ACHN): 4.82 µM
GI50 (EKVX): 27.4 µM
GI50 (PC-3): 18.7 µM
GI50 (MDA-MB-231): 10.8 µM
GI50 (UACC-257): 15.7 µM
GI50 (NCI-H23): 13.8 µM
GI50 (HOP-92): 16.4 µM
GI50 (U-251): 10.6 µM
GI50 (NCI-H460 [5]): 19.1 µM
GI50 (K562): 1.69 µM
GI50 (A498): 21 µM
GI50 (SN12C): 3.6 µM
GI50 (MDA-MB-435): 4.55 µM
growth at 100 µM (MCF7 [6]): 3%
GI50 (M14): 4.87 µM
GI50 (SW-620): 1.91 µM
GI50 (HCT-116): 2.36 µM
growth at 100 µM (SF-268 [7]): 3%
GI50 (OVCAR-5): 10.6 µM
GI50 (SNB-19): 19.5 µM
GI50 (CAKI-1): 4.21 µM
GI50 (OVCAR-3): 15.1 µM
GI50 (HT-29): 4.6 µM
GI50 (OVCAR-4): 5.35 µM
